In ChEMBL document CHEMBL5143562, “α-Synuclein Aggregation Inhibitory Prunolides and a Dibrominated β-Carboline Sulfamate from the Ascidian Synoicum prunum” (J Nat Prod, 2022):
Calls of active or inactive are those of the source. The rule behind the calls is not given here.

molecular target: Alpha-synuclein (Homo sapiens) (UniProt P37840); test: Inhibition of alpha-Synuclein (unknown origin) aggregation at compound to protein molar ratio of 1:1 incubated for 36 hrs under shaking condition and measured every 6 hrs by Thioflavin T based fluorescence assay relative to control; conditions: concentration not given here
In short: (§1)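 Wells held 80 µM α-syn, 50 µM ThT (from 5 mM stock in glycine-NaOH pH 8.0), 80–400 µM compound, saline Tris buffer and a teflon ball. Shaken at 100 rpm, 37 °C, 36 h. Fluorescence (ex 460/em 500 nm) read every 6 h, triplicates. Protein-only wells set 100% aggregation. Percent inhibition taken at end; t50 is the shift in h of the aggregation midpoint.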

Row | SMILES | inhibition
1 | O=C1C=C(c2ccc(O)cc2)[C@]2(O1)O[C@@]1(OC(=O)C=C1c1ccc(O)cc1)C(c1ccc(O)cc1)=C2c1ccc(O)cc1 | 22.1%
2 | O=C1C=C(c2cc(Br)c(O)c(Br)c2)[C@]2(O1)O[C@]1(OC(=O)C=C1c1cc(Br)c(O)c(Br)c1)C(c1cc(Br)c(O)c(Br)c1)=C2c1cc(Br)c(O)c(Br)c1 | 13.3%
3 | O=C1C=C(c2ccc(O)cc2)[C@]2(O1)O[C@]1(OC(=O)C=C1c1ccc(O)c(Br)c1)C(c1ccc(O)cc1)=C2c1ccc(O)cc1 | 39%
4 | O=C1C=C(c2ccc(O)cc2)[C@]2(O1)O[C@]1(OC(=O)C=C1c1ccc(O)cc1)C(c1ccc(O)c(Br)c1)=C2c1ccc(O)cc1 | 24.9%
5 | O=C1C=C(c2cc(Br)c(O)c(Br)c2)[C@]2(O1)O[C@]1(OC(=O)C=C1c1cc(Br)c(O)c(Br)c1)C(c1ccc(O)c(Br)c1)=C2c1ccc(O)c(Br)c1 | 34.3%

molecular target: Alpha-synuclein (Homo sapiens) (UniProt P37840); test: Binding affinity to alpha-Synuclein (unknown origin) at compound to protein molar ratio of 5:1 incubated for 3 hrs by mass spectroscopy analysis; conditions: not given
In short: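 α-Syn (10 µM) in 10 mM ammonium acetate. Compound (100 µM, in methanol) added at 5:1 ligand:protein and kept 3 h at rt. Positive-mode HRESIMS, calibrated with sodium trifluoroacetate. Spectra inspected for extra peaks of protein–ligand complexes; scored yes/no.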

Row | SMILES | Activity
6 | O=C1C=C(c2ccc(O)cc2)[C@]2(O1)O[C@@]1(OC(=O)C=C1c1ccc(O)cc1)C(c1ccc(O)cc1)=C2c1ccc(O)cc1 | Active
7 | O=C1C=C(c2cc(Br)c(O)c(Br)c2)[C@]2(O1)O[C@]1(OC(=O)C=C1c1cc(Br)c(O)c(Br)c1)C(c1cc(Br)c(O)c(Br)c1)=C2c1cc(Br)c(O)c(Br)c1 | Active
8 | O=C1C=C(c2ccc(O)cc2)[C@]2(O1)O[C@]1(OC(=O)C=C1c1ccc(O)c(Br)c1)C(c1ccc(O)cc1)=C2c1ccc(O)cc1 | Active
9 | O=C1C=C(c2ccc(O)cc2)[C@]2(O1)O[C@]1(OC(=O)C=C1c1ccc(O)cc1)C(c1ccc(O)c(Br)c1)=C2c1ccc(O)cc1 | Active
10 | O=C1C=C(c2cc(Br)c(O)c(Br)c2)[C@]2(O1)O[C@]1(OC(=O)C=C1c1cc(Br)c(O)c(Br)c1)C(c1ccc(O)c(Br)c1)=C2c1ccc(O)c(Br)c1 | Active

molecular target: Alpha-synuclein (Homo sapiens) (UniProt P37840); test: Inhibition of alpha-Synuclein (unknown origin) aggregation assessed as time difference in midpoint of aggregation at compound to protein molar ratio of 1:1 incubated for 36 hrs under shaking condition and measured every 6 hrs by Thioflavin T based fluorescence assay relative to control; conditions: not given; in short: as §1

Row | SMILES | TIME
11 | O=C1C=C(c2ccc(O)cc2)[C@]2(O1)O[C@@]1(OC(=O)C=C1c1ccc(O)cc1)C(c1ccc(O)cc1)=C2c1ccc(O)cc1 | 0 h
12 | O=C1C=C(c2cc(Br)c(O)c(Br)c2)[C@]2(O1)O[C@]1(OC(=O)C=C1c1cc(Br)c(O)c(Br)c1)C(c1cc(Br)c(O)c(Br)c1)=C2c1cc(Br)c(O)c(Br)c1 | 10 h
13 | O=C1C=C(c2ccc(O)cc2)[C@]2(O1)O[C@]1(OC(=O)C=C1c1ccc(O)c(Br)c1)C(c1ccc(O)cc1)=C2c1ccc(O)cc1 | 1 h
14 | O=C1C=C(c2ccc(O)cc2)[C@]2(O1)O[C@]1(OC(=O)C=C1c1ccc(O)cc1)C(c1ccc(O)c(Br)c1)=C2c1ccc(O)cc1 | 2 h
15 | O=C1C=C(c2cc(Br)c(O)c(Br)c2)[C@]2(O1)O[C@]1(OC(=O)C=C1c1cc(Br)c(O)c(Br)c1)C(c1ccc(O)c(Br)c1)=C2c1ccc(O)c(Br)c1 | 9.4 h

molecular target: Alpha-synuclein (Homo sapiens) (UniProt P37840); test: Inhibition of alpha-Synuclein (unknown origin) aggregation at compound to protein molar ratio of 5:1 incubated for 36 hrs under shaking condition and measured every 6 hrs by Thioflavin T based fluorescence assay relative to control; conditions: concentration not given here; in short: as §1

Row | SMILES | inhibition
16 | O=C1C=C(c2ccc(O)cc2)[C@]2(O1)O[C@@]1(OC(=O)C=C1c1ccc(O)cc1)C(c1ccc(O)cc1)=C2c1ccc(O)cc1 | 51.5%
17 | O=C1C=C(c2cc(Br)c(O)c(Br)c2)[C@]2(O1)O[C@]1(OC(=O)C=C1c1cc(Br)c(O)c(Br)c1)C(c1cc(Br)c(O)c(Br)c1)=C2c1cc(Br)c(O)c(Br)c1 | 89%
18 | O=C1C=C(c2ccc(O)cc2)[C@]2(O1)O[C@]1(OC(=O)C=C1c1ccc(O)c(Br)c1)C(c1ccc(O)cc1)=C2c1ccc(O)cc1 | 97.6%
19 | O=C1C=C(c2ccc(O)cc2)[C@]2(O1)O[C@]1(OC(=O)C=C1c1ccc(O)cc1)C(c1ccc(O)c(Br)c1)=C2c1ccc(O)cc1 | 92.9%
20 | O=C1C=C(c2cc(Br)c(O)c(Br)c2)[C@]2(O1)O[C@]1(OC(=O)C=C1c1cc(Br)c(O)c(Br)c1)C(c1ccc(O)c(Br)c1)=C2c1ccc(O)c(Br)c1 | 99.9%

molecular target: Alpha-synuclein (Homo sapiens) (UniProt P37840); test: Inhibition of alpha-Synuclein (unknown origin) aggregation assessed as times difference in midpoint of aggregation at compound to protein molar ratio of 5:1 incubated for 36 hrs under shaking condition and measured every 6 hrs by Thioflavin T based fluorescence assay relative to control; conditions: not given; in short: as §1

Row | SMILES | TIME
21 | O=C1C=C(c2ccc(O)cc2)[C@]2(O1)O[C@@]1(OC(=O)C=C1c1ccc(O)cc1)C(c1ccc(O)cc1)=C2c1ccc(O)cc1 | 2.3 h
22 | O=C1C=C(c2cc(Br)c(O)c(Br)c2)[C@]2(O1)O[C@]1(OC(=O)C=C1c1cc(Br)c(O)c(Br)c1)C(c1cc(Br)c(O)c(Br)c1)=C2c1cc(Br)c(O)c(Br)c1 | 13.7 h
23 | O=C1C=C(c2ccc(O)cc2)[C@]2(O1)O[C@]1(OC(=O)C=C1c1ccc(O)c(Br)c1)C(c1ccc(O)cc1)=C2c1ccc(O)cc1 | 4 h
24 | O=C1C=C(c2ccc(O)cc2)[C@]2(O1)O[C@]1(OC(=O)C=C1c1ccc(O)cc1)C(c1ccc(O)c(Br)c1)=C2c1ccc(O)cc1 | 4 h
25 | O=C1C=C(c2cc(Br)c(O)c(Br)c2)[C@]2(O1)O[C@]1(OC(=O)C=C1c1cc(Br)c(O)c(Br)c1)C(c1ccc(O)c(Br)c1)=C2c1ccc(O)c(Br)c1 | 10 h

tested on: not listed separately; test: Toxicity in mouse primary midbrain culture assessed as change in tyrosine hydroxylase positive dopamine neuron at 0.5 uM; type: tissue-based; conditions: not given
In short: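 Primary embryonic mouse midbrain cultures given sonicated mouse α-syn PFFs (2.5 µg/mL final) on DIV8. Compound, 0.1% DMSO vehicle or 50 ng/mL GDNF added ~15 min later. Fixed DIV15, immunostained for TH and pSer129-α-syn, DAPI nuclei. Nine fields per well imaged at 10×. TH+ neurons with/without pSyn aggregates counted. ≥3 independent cultures, ≥3 wells each. Randomized-block ANOVA with Benjamini-Krieger-Yekutieli correction, mean ± SD.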

Row | SMILES | Activity
26 | O=C1C=C(c2cc(Br)c(O)c(Br)c2)[C@]2(O1)O[C@]1(OC(=O)C=C1c1cc(Br)c(O)c(Br)c1)C(c1cc(Br)c(O)c(Br)c1)=C2c1cc(Br)c(O)c(Br)c1 | Non-Toxic
27 | O=C1C=C(c2cc(Br)c(O)c(Br)c2)[C@]2(O1)O[C@]1(OC(=O)C=C1c1cc(Br)c(O)c(Br)c1)C(c1ccc(O)c(Br)c1)=C2c1ccc(O)c(Br)c1 | Non-Toxic

tested on: Staphylococcus aureus; test: Antibacterial activity against methicillin-sensitive Staphylococcus aureus ATCC 25923 assessed as inhibition of bacterial growth measured after 18 hrs by resazurin based fluorescent plate reader; type: functional, organism-based; conditions: ATCC 25923, 18 h
In short: (§2)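 Broth microdilution in lysogeny broth; overnight culture (16-18 h, 37.5 °C) adjusted to 5 × 10^5 CFU/mL inoculum. DMSO stocks serially diluted 1:2 (ten-fold series); fusidic acid positive and 5% DMSO negative controls. Plates shaken at 100 rpm, 18 h at 37.5 °C, then 704 µM resazurin added (stock), further 1 h; fluorescence ex 544/em 590 nm.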

Row | SMILES | IC50
28 | O=C1C=C(c2ccc(O)cc2)[C@]2(O1)O[C@@]1(OC(=O)C=C1c1ccc(O)cc1)C(c1ccc(O)cc1)=C2c1ccc(O)cc1 | > 10 µM
29 | O=C1C=C(c2cc(Br)c(O)c(Br)c2)[C@]2(O1)O[C@]1(OC(=O)C=C1c1cc(Br)c(O)c(Br)c1)C(c1cc(Br)c(O)c(Br)c1)=C2c1cc(Br)c(O)c(Br)c1 | > 10 µM
30 | O=C1C=C(c2ccc(O)cc2)[C@]2(O1)O[C@]1(OC(=O)C=C1c1ccc(O)c(Br)c1)C(c1ccc(O)cc1)=C2c1ccc(O)cc1 | > 10 µM
31 | O=C1C=C(c2ccc(O)cc2)[C@]2(O1)O[C@]1(OC(=O)C=C1c1ccc(O)cc1)C(c1ccc(O)c(Br)c1)=C2c1ccc(O)cc1 | 10.8 µM
32 | O=C1C=C(c2cc(Br)c(O)c(Br)c2)[C@]2(O1)O[C@]1(OC(=O)C=C1c1cc(Br)c(O)c(Br)c1)C(c1ccc(O)c(Br)c1)=C2c1ccc(O)c(Br)c1 | > 10 µM

tested on: Staphylococcus aureus; test: Antibacterial activity against methicillin-resistant Staphylococcus aureus ATCC 43300 assessed as inhibition of bacterial growth measured after 18 hrs by resazurin based fluorescent plate reader; type: functional, organism-based; conditions: ATCC 43300, 18 h; in short: as §2

Row | SMILES | IC50
33 | O=C1C=C(c2ccc(O)cc2)[C@]2(O1)O[C@@]1(OC(=O)C=C1c1ccc(O)cc1)C(c1ccc(O)cc1)=C2c1ccc(O)cc1 | > 10 µM
34 | O=C1C=C(c2cc(Br)c(O)c(Br)c2)[C@]2(O1)O[C@]1(OC(=O)C=C1c1cc(Br)c(O)c(Br)c1)C(c1cc(Br)c(O)c(Br)c1)=C2c1cc(Br)c(O)c(Br)c1 | > 10 µM
35 | O=C1C=C(c2ccc(O)cc2)[C@]2(O1)O[C@]1(OC(=O)C=C1c1ccc(O)c(Br)c1)C(c1ccc(O)cc1)=C2c1ccc(O)cc1 | > 10 µM
36 | O=C1C=C(c2ccc(O)cc2)[C@]2(O1)O[C@]1(OC(=O)C=C1c1ccc(O)cc1)C(c1ccc(O)c(Br)c1)=C2c1ccc(O)cc1 | 16.1 µM
37 | O=C1C=C(c2cc(Br)c(O)c(Br)c2)[C@]2(O1)O[C@]1(OC(=O)C=C1c1cc(Br)c(O)c(Br)c1)C(c1ccc(O)c(Br)c1)=C2c1ccc(O)c(Br)c1 | > 10 µM

tested on: HEK293; test: Cytotoxicity against human HEK293 cells measured after 72 hrs by resazurin assay; type: toxicity, cell-based; conditions: hek293, 72 h
In short: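 HEK293 cells, 2000 per well, exposed to compound for 72 h at 37 °C. Medium then swapped for 44 µM resazurin for 6 h and fluorescence read. Viability referenced to 40 µM puromycin (positive) and 0.4% DMSO (negative). IC50 by curve fitting.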

Row | SMILES | Activity
38 | O=C1C=C(c2cc(Br)c(O)c(Br)c2)[C@]2(O1)O[C@]1(OC(=O)C=C1c1cc(Br)c(O)c(Br)c1)C(c1cc(Br)c(O)c(Br)c1)=C2c1cc(Br)c(O)c(Br)c1 | Toxic
39 | O=C1C=C(c2cc(Br)c(O)c(Br)c2)[C@]2(O1)O[C@]1(OC(=O)C=C1c1cc(Br)c(O)c(Br)c1)C(c1ccc(O)c(Br)c1)=C2c1ccc(O)c(Br)c1 | Toxic

molecular target: Alpha-synuclein (Mus musculus) (UniProt O55042); test: Inhibition of PFF-induced alpha-Synuclein aggregation in mouse primary midbrain culture assessed as decrease in tyrosine hydroxylase positive dopamine neuron with p-Syn aggregation at 0.5 uM incubated for 7 days by immunostaining analysis; conditions: time 7.0 day

Row | SMILES | inhibition
40 | O=C1C=C(c2cc(Br)c(O)c(Br)c2)[C@]2(O1)O[C@]1(OC(=O)C=C1c1cc(Br)c(O)c(Br)c1)C(c1ccc(O)c(Br)c1)=C2c1ccc(O)c(Br)c1 | Active
